Laboratory results: ChEMBL document CHEMBL3877303 (J Med Chem, 2017)
Calls of active or inactive are those of the source. The rule behind the calls is not given here.

What was measured:
[1] = Antiproliferative activity against human GIST48B cells measured after 72 hrs by CellTiter-Glo or CCK8 assay; type: functional
In short: (§1)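 Cells at 1 to 2.5×10^4 cells/mL were incubated with a range of compound concentrations for 72 h. Viability was read by CellTiter-Glo luminescence or CCK-8 absorbance (450/655 nm) and normalized to DMSO control. GI50 came from curve fitting, with triplicate testing.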

[2] = Antiproliferative activity against human Rec1 cells measured after 72 hrs by CellTiter-Glo or CCK8 assay; type: functional; settings: Rec1, 72 h; in short: as §1
[3] = molecular target: T1, Discoidin domain-containing receptor 2 (Homo sapiens) (UniProt Q16832); experiment: Inhibition of BCR-fused DDR2 (unknown origin) expressed in BAF3 cells assessed as growth inhibition measured after 72 hrs by CellTiter-Glo or CCK8 assay; type: cell-based
T1 sequence (whole entry): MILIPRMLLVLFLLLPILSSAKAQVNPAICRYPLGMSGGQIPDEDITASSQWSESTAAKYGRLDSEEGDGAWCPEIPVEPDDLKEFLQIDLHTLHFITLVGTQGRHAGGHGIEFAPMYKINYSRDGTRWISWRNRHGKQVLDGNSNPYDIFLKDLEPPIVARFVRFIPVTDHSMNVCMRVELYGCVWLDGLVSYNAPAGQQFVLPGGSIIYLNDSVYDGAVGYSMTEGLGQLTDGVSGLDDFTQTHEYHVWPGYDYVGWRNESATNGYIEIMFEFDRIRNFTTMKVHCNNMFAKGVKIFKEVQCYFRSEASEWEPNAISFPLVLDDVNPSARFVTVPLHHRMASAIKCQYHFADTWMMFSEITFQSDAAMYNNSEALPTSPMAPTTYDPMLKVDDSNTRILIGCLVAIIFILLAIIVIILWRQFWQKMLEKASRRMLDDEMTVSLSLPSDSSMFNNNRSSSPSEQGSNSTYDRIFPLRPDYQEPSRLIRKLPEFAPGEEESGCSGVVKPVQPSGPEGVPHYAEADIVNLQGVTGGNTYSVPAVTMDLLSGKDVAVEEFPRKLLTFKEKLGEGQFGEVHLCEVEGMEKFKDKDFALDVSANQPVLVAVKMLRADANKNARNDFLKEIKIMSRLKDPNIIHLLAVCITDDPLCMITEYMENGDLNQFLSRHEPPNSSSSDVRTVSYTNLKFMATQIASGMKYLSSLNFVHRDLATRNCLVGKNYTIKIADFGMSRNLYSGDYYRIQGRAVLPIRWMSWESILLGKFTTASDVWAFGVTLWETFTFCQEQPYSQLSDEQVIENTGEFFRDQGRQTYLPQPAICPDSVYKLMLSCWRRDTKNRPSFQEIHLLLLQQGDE
In short: (§2)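 BaF3 lines were made by retroviral transduction with kinase-fusion MSCV vectors packaged in HEK293T cells. Cells were selected with puromycin for 48 h, then selected again without IL-3 so growth depends on the introduced kinase. […] They were seeded at 1 to 2.5×10^4 cells/mL with compound dilutions and incubated 72 h. Viability was read by CellTiter-Glo luminescence or CCK-8 absorbance (450/655 nm), normalized to DMSO control; GI50 was curve-fitted from triplicate tests.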

[4] = Growth inhibition of mouse BAF3 cells measured after 72 hrs by CellTiter-Glo or CCK8 assay; type: cell-based; in short: as §1
[5] = Antiproliferative activity against human GIST882 cells measured after 72 hrs by CellTiter-Glo or CCK8 assay; type: functional; settings: GIST882, 72 h; in short: as §1
[6] = Antiproliferative activity against human MV4-11 cells measured after 72 hrs by CellTiter-Glo or CCK8 assay; type: functional; settings: MV4-11, 72 h; in short: as §1
[7] = molecular target: T2, Mast/stem cell growth factor receptor Kit (Homo sapiens, UniProt P10721); settings: GISTT1, 1 uM
T2 sequence (P10721 whole entry): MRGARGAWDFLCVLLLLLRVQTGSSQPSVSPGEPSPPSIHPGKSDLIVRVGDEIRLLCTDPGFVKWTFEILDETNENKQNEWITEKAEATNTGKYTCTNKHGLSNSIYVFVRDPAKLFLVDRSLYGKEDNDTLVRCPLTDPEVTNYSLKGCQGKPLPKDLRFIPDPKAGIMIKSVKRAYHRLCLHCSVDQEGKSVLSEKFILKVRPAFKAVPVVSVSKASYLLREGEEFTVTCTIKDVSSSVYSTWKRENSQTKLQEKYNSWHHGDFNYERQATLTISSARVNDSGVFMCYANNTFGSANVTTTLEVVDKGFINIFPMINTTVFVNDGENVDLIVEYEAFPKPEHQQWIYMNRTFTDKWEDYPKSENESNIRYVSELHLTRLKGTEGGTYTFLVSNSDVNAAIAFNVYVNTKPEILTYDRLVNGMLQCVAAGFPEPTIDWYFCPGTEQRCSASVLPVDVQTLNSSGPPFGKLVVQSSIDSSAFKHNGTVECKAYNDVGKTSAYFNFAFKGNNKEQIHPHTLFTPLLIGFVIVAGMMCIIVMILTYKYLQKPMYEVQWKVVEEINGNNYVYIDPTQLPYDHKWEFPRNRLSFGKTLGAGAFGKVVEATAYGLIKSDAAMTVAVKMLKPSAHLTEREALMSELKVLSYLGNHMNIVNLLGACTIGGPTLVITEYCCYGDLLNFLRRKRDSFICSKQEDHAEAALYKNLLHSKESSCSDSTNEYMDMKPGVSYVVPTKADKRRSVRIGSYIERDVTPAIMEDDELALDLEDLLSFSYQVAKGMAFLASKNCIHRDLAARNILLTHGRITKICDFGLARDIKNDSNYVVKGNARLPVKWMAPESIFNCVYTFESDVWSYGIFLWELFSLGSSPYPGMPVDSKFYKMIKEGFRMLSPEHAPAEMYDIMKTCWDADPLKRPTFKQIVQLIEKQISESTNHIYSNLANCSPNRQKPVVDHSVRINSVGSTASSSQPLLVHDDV

[8] = Anticancer activity against human K562 cells xenografted in nu/nu mouse assessed as tumor growth inhibition at 100 mg/kg administered daily via oral gavage measured 28 days post compound treatment relative to vehicle-treated control; type: functional; settings: 672 h, read-out: TGI
In short: (§3)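 Female nu/nu mice received ten million K562 cells subcutaneously in the right flank, in PBS mixed 1:1 with Matrigel. Daily oral gavage began at 200-400 mm³ tumor size, with 4 or 5 mice per group. Dosing was 25, 50 or 100 mg/kg/d or vehicle (0.5% methylcellulose/0.4% Tween80) for 28 days. Body weight and tumor size were normalized to initial values, and final tumor weight was recorded. Data are mean ± SEM.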

[9] = Antiproliferative activity against human MOLM14 cells measured after 72 hrs by CellTiter-Glo or CCK8 assay; type: functional; settings: MOLM-14, 72 h; in short: as §1
[10] = molecular target: T3, Tyrosine-protein kinase Blk (Homo sapiens, UniProt P51451); experiment: Inhibition of Tel-fused BLK (unknown origin) expressed in BAF3 cells assessed as growth inhibition measured after 72 hrs by CellTiter-Glo or CCK8 assay; type: cell-based; in short: as §2
T3 sequence (P51451 2-505 limits assumed): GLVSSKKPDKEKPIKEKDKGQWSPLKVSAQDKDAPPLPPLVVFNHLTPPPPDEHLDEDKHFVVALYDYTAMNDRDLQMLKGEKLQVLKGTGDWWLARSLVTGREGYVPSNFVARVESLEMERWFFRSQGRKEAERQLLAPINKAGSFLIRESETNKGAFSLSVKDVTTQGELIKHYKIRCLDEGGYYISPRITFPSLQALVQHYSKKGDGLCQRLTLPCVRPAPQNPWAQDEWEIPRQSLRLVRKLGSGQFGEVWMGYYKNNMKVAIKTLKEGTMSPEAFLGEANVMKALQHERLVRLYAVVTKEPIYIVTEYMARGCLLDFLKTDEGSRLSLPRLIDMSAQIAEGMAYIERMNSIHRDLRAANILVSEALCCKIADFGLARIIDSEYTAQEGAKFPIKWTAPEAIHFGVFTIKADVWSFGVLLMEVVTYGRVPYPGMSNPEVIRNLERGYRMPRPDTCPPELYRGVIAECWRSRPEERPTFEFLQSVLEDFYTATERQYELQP

[11] = molecular target: Vascular endothelial growth factor receptor 2 (Homo sapiens) (UniProt P35968); experiment: Inhibition of Tel-fused VEGFR2 (unknown origin) expressed in BAF3 cells assessed as growth inhibition measured after 72 hrs by CellTiter-Glo or CCK8 assay; type: cell-based; in short: as §2
Chain of Vascular endothelial growth factor receptor 2 (Homo sapiens) (P35968 whole entry, the tested form may be a part): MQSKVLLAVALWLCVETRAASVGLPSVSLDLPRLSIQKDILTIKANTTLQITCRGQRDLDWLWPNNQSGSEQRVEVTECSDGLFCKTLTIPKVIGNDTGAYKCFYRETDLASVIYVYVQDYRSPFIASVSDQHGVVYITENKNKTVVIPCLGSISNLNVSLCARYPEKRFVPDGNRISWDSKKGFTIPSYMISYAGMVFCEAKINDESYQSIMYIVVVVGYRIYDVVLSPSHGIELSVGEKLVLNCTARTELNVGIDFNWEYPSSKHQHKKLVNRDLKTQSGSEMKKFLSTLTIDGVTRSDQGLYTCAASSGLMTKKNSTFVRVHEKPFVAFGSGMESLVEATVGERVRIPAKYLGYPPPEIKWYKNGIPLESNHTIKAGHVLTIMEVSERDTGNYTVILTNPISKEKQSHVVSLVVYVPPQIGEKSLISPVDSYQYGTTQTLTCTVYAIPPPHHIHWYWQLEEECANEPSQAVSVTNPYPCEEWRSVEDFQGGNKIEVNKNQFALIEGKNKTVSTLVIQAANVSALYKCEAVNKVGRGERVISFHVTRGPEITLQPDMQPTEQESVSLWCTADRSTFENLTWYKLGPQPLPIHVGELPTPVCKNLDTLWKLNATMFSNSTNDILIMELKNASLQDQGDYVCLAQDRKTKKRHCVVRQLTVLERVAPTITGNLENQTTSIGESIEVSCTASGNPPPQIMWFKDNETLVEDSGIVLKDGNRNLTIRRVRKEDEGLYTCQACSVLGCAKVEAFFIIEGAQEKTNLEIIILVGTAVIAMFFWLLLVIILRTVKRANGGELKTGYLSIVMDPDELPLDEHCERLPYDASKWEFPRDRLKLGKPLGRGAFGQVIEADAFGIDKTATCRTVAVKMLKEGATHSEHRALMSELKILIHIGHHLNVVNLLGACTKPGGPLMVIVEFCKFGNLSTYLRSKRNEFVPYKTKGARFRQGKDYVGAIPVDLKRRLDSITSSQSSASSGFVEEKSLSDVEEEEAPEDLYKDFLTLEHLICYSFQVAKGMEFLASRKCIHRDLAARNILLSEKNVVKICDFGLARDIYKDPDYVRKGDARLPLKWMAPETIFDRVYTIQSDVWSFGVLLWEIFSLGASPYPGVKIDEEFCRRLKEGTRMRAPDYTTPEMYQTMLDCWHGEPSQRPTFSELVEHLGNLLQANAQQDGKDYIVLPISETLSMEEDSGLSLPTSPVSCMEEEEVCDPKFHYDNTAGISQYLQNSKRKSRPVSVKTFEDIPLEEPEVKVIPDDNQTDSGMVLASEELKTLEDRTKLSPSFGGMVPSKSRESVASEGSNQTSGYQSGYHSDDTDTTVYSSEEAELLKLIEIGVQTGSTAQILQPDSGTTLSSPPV

[12] = Cell cycle arrest in human GIST882 cells assessed as accumulation at G0/G1 phase at 1 uM after 48 hrs by propidium iodide/RNase staining based flow cytometry; type: functional
In short: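 Cells were exposed to serially diluted compound, then fixed in cold 70% ethanol overnight at -20 °C. They were stained with PI/RNase buffer for DNA-content cell-cycle analysis.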

[13] = Antiproliferative activity against human U937 cells measured after 72 hrs by CellTiter-Glo or CCK8 assay; type: functional; settings: U-937, 72 h; in short: as §1
[14] = Antiproliferative activity against CHO cells measured after 72 hrs by CellTiter-Glo or CCK8 assay; type: cell-based, Cricetulus griseus; settings: chinese hamster; in short: as §1
[15] = Antiproliferative activity against human GISTT1 cells measured after 72 hrs by CellTiter-Glo or CCK8 assay; type: functional; settings: GISTT1, 72 h; in short: as §1
[16] = Antiproliferative activity against human HL60 cells measured after 72 hrs by CellTiter-Glo or CCK8 assay; type: functional; settings: HL-60, 72 h; in short: as §1
[17] = Mean residence time (0 to t) in Sprague-Dawley rat at 10 mg/kg, po; type: ADME, organism-based; settings: in vivo
In short: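 Male Sprague-Dawley rats, 6-8 weeks old, fasted overnight, dosed iv or po. Jugular vein blood (~0.2 mL, heparin) sampled at 1 min to 8 h (iv) or 5 min to 24 h (po). Plasma separated by centrifugation at 2-8 °C and stored at -80 °C before analysis.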

[18] = molecular target: T3, Tyrosine-protein kinase Blk; experiment: Inhibition of full length recombinant His-tagged human BLK cytoplasmic domain expressed in baculovirus expression system assessed as residual activity at 1 uM measured after 1 hr by FRET based Z'Lyte assay relative to control
[19] = molecular target: T2, Mast/stem cell growth factor receptor Kit; experiment: Inhibition of recombinant C-terminal polyhistidine-tagged human c-KIT expressed in mammalian expression system assessed as residual activity at 1 uM using Tyr 06 peptide as substrate measured after 1hr by FRET based Z'Lyte assay relative to control
[20] = Anticancer activity against human K562 cells xenografted in nu/nu mouse assessed as tumor weight at 25 mg/kg administered via oral gavage measured after 28 days (reference value: 6.75 g); type: functional; in short: as §3

| Compound | GI50 [1] | GI50 [2] | GI50 [3] | GI50 at 72 h [4] | GI50 [5] | GI50 [6] | inhibition [7] | inhibition in vivo at 100 mg/kg [8] | GI50 [9] | GI50 [10] | GI50 [11] | Activity [12] | GI50 [13] | GI50 at 72 h [14] | GI50 [15] | GI50 [16] | MRT last [17] | Activity [18] | Activity [19] | Activity [20] |
| --- | --- | --- | --- | --- | --- | --- | --- | --- | --- | --- | --- | --- | --- | --- | --- | --- | --- | --- | --- | --- |
| Cc1ccc(NC(=O)c2ccc(CN3CCN(C)CC3)cc2)cc1Nc1nccc(-c2cccnc2)n1 [IMATINIB] | > 10 µM | > 10 µM | > 10 µM | > 10 µM | 0.014 µM | > 10 µM | Active | 31.9% | > 10 µM | > 10 µM | > 10 µM | Active | > 10 µM | > 10 µM | 0.008 µM | > 10 µM | – | – | – | – |
| Cc1ccc(C(=O)N2CCC(Oc3cc(NC(=O)c4ccc(CN5CCN(C)CC5)c(C(F)(F)F)c4)ccc3C)CC2)cn1 | 3.96 µM | 3.47 µM | 6.08 µM | > 10 µM | 0.095 µM | 8.14 µM | – | 66.8% | 8.49 µM | 0.658 µM | 0.035 µM | – | 5.73 µM | > 10 µM | 0.023 µM | 7.34 µM | 5.75 h | 0.45% | 0.8% | 7.46 g |
